Measurements: ChEMBL document CHEMBL1152496, “N-Terminal 2,3-diaminopropionic acid (Dap) peptides as efficient methylglyoxal scavengers to inhibit advanced glycation endproduct (AGE) formation” (Bioorg Med Chem, 2009)
Where a SMILES comes first, the peptide text is derived from it. [ ]: non-standard residue; d: D form. dDap = NC[C@@H](N)C(=O)O; Dap = NC[C@H](N)C(=O)O

Tests used:
[1] = Inhibition of alpha-dicarbonyls-induced advanced glycation end product formation assessed as protection against 100 eq. MG-induced insulin degradation at 3.75 mM after 24 hrs by RP-HPLC; design: scale not given: the % may be the effect or the level left; conditions: 3750 µM
[2] = Inhibition of alpha-dicarbonyls-induced advanced glycation end product formation assessed as protection against MG-induced loss of bovine pancreatic RNaseA enzyme activity after 48 hrs […]; type: physicochemical; design: concentration or dose not given beside the values; conditions: cattle
Outline: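 RNase A was pre-incubated with equimolar MG ± scavenger at 37 °C, pH 7.4. The glycated enzyme (10 µg/mL) was added to a methylene blue–yeast RNA solution (600 µg/mL RNA working concentration), and remaining activity was compared with control.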

[3] = Cytotoxicity in human EAhy926 cells assessed as viable cells at 1 mM after 48 hrs by MTT assay
[4] = Cytoprotective activity against MG-induced cytotoxicity in human EAhy926 cells assessed as viable cells at 1 mM after 48 hrs by MTT assay; conditions: EA.hy 926
[5] = Inhibition of alpha-dicarbonyls-induced advanced glycation end product formation assessed as protection against MG-induced insulin degradation at 3.75 mM after 7 days by RP-HPLC; type: physicochemical; design: scale not given: the % may be the effect or the level left; conditions: 168 h, 3750 µM
Outline: (§1)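 Human insulin (34 µM) was incubated in 10 mM phosphate pH 7.4 with 0.1 M NaCl at 37 °C with MG, ± scavenger at 1.1 mol equiv relative to MG. The standard condition was MG 3.4 mM (100 equiv) with scavenger 3.75 mM for 24 h. Remaining intact insulin was quantified by C18 RP-HPLC (TFA water/acetonitrile gradient) against the insulin-alone control.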

[6] = Inhibition of alpha-dicarbonyls-induced advanced glycation end product formation assessed as protection against MG-induced insulin degradation at 3.75 mM after 2 days by RP-HPLC; type: physicochemical; design: scale not given: the % may be the effect or the level left; conditions: 48 h, 3750 µM
Outline: as §1

[7] = Inhibition of alpha-dicarbonyls-induced advanced glycation end product formation assessed as protection against MG-induced insulin degradation at 3.75 mM after 5 days by RP-HPLC; type: physicochemical; design: scale not given: the % may be the effect or the level left; conditions: 120 h, 3750 µM
Outline: as §1

[8] = Inhibition of alpha-dicarbonyls-induced advanced glycation end product formation assessed as protection against 100 eq. MG-induced insulin degradation at 3.75 mM after 24 hrs by RP-HPLC; type: physicochemical; design: scale not given: the % may be the effect or the level left; conditions: 3750 µM
Outline: as §1

[9] = Inhibition of alpha-dicarbonyls-induced advanced glycation end product formation assessed as protection against 5 eq. MG-induced insulin degradation at 3.75 mM after 24 hrs by RP-HPLC; type: physicochemical; design: scale not given: the % may be the effect or the level left; conditions: 3750 µM
Outline: as §1

[10] = Inhibition of alpha-dicarbonyls-induced advanced glycation end product formation assessed as protection against 10 eq. MG-induced insulin degradation at 3.75 mM after 24 hrs by RP-HPLC; type: physicochemical; design: scale not given: the % may be the effect or the level left; conditions: 3750 µM
Outline: as §1

[11] = Mutagenic activity in Salmonella Typhimurium TA98 at 0.1 to 10 uM after 60 hrs by Ames test in absence of human S9 fraction and in presence of MG; type: toxicity; conditions: salmonella enterica subsp. enterica serovar typhimurium, s9, 60 h
Outline: (§2)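 Ames assay used a mix of S. typhimurium TA7001–TA7006 and, separately, TA98. Test substance (10, 1, 0.1 µM; alone or with MG; MG alone 10 µM) was incubated ± human liver S9 at 37 °C for 90 min, then in indicator medium for 60 h. Positive controls were 2-aminoanthracene, 4-nitroquinoline N-oxide and 2-nitrofluorene; solvent was the negative control. Duplicate experiments, 48 wells per point.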

[12] = Mutagenic activity in Salmonella Typhimurium TA98 at 0.1 to 10 uM after 60 hrs by Ames test in presence of human S9 fraction; type: toxicity; conditions: salmonella enterica subsp. enterica serovar typhimurium, s9, 60 h
Outline: as §2

[13] = Mutagenic activity in Salmonella Typhimurium TA98 at 0.1 to 10 uM after 60 hrs by Ames test in presence of human S9 fraction and MG; type: toxicity; conditions: salmonella enterica subsp. enterica serovar typhimurium, s9, 60 h
Outline: as §2

[14] = Mutagenic activity in Salmonella Typhimurium at 0.1 to 10 uM after 60 hrs by Ames test in presence of human S9 fraction; type: toxicity; conditions: salmonella enterica subsp. enterica serovar typhimurium, s9, 60 h
Outline: as §2

[15] = Inhibition of alpha-dicarbonyls-induced advanced glycation end product formation assessed as protection against MG-induced human glyoxalase1 degradation after 24 hrs by […]; type: physicochemical
Outline: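 Human glyoxalase I was incubated with MG (protein/MG 1/1) ± scavenger (1.1 or 2.2 equiv) at 37 °C, pH 7.4, for 24 h, then stored at −20 °C. Mobility shift was analysed by non-denaturing PAGE.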

[16] = Inhibition of alpha-dicarbonyls-induced advanced glycation end product formation assessed as protection against MG-induced chicken lysozyme degradation after 48 hrs by SDS-PAGE; type: physicochemical
Outline: (§3)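 Protein stock (10–15 mg/mL in phosphate buffer) was incubated with MG ± scavenger at 37 °C, pH 7.4, for 48 h, then stored at −20 °C until SDS–PAGE. For RNase A, MG was equimolar to protein and scavenger was 1.1 mol per mol MG.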

[17] = Inhibition of alpha-dicarbonyls-induced advanced glycation end product formation assessed as protection against MG-induced loss of human glyoxalase1 enzyme activity after 48 hrs […]; type: physicochemical; design: scale not given: the % may be the effect or the level left; conditions: 24 h; in the assay text read “24 hrs” for “48 hrs”
Outline: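 Human glyoxalase I was pre-incubated with equimolar MG ± scavenger. Substrate hemithioacetal was formed from 2 mM MG and 2 mM reduced glutathione in 50 mM sodium phosphate pH 6.6 (20 min, 37 °C; ~600 µM) and equilibrated 15 min. Enzyme was then added, and S-D-lactoylglutathione formation was followed at 240 nm. One unit = 1 µmol per min.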

[18] = Mutagenic activity in Salmonella Typhimurium at 0.1 to 10 uM after 60 hrs by Ames test in absence of human S9 fraction and in presence of MG; type: toxicity; conditions: salmonella enterica subsp. enterica serovar typhimurium, s9, 60 h
Outline: as §2

[19] = Inhibition of alpha-dicarbonyls-induced advanced glycation end product formation assessed as protection against MG-induced bovine pancreatic RNaseA degradation after 48 hrs by SDS-PAGE; type: physicochemical; conditions: cattle
Outline: as §3

[20] = Mutagenic activity in Salmonella Typhimurium at 0.1 to 10 uM after 60 hrs by Ames test in absence of human S9 fraction; type: toxicity; conditions: salmonella enterica subsp. enterica serovar typhimurium, s9, 60 h
Outline: as §2

[21] = Mutagenic activity in Salmonella Typhimurium at 51.7 uM after 60 hrs by Ames test in presence of human S9 fraction; conditions: salmonella enterica subsp. enterica serovar typhimurium, s9, 60 h
[22] = Mutagenic activity in Salmonella Typhimurium TA98 at 51.7 uM after 60 hrs by Ames test in presence of human S9 fraction; conditions: salmonella enterica subsp. enterica serovar typhimurium, s9, 60 h

SMILES | Activity [1] [%] | viability at 1000 µM [3] [%] | viability at 1000 µM [4] [%] | also measured
NC[C@@H](N)C(=O)N[C@H](Cc1ccccc1)C(=O)O | 66 |  |  | Activity [2]: 70%
NC[C@H](N)C(=O)NCCC(=O)O | 69 |  |  | 
NCCCC[C@H](NC(=O)[C@H](N)CN)C(=O)O |  | 81 | 43 | 
NC[C@@H](N)C(=O)N[C@@H](Cc1ccc(C(F)(F)F)cc1)C(=O)O | 74 |  |  | 
CCCC[C@H](NC(=O)[C@@H](N)CN)C(=O)O |  | 94 | 74 | 
CC(C)C[C@@H](NC(=O)[C@@H](N)CN)C(=O)O |  | 87 | 71 | 
NC[C@H](N)C(=O)N[C@@H](Cc1ccccc1)C(=O)O |  | 78 | 67 | 
CC(C)C[C@H](NC(=O)[C@H](N)CN)C(=O)O | 83 |  |  | Activity [5]: 88%; Activity [6]: 88%; Activity [7]: 85%; Activity [8]: 83%; Activity [9]: 90%; Activity [10]: 90%
CCCC[C@H](NC(=O)[C@H](N)CN)C(=O)O | 91 |  |  | 
CC(C)C[C@H](NC(=O)[C@@H](N)CN)C(=O)O | 87 | 78 | 69 | Activity [11]: Non-toxic; Activity [12]: Non-toxic; Activity [13]: Non-toxic; Activity [2]: 94%; Activity [14]: Non-toxic; Activity [15]: Active; Activity [16]: Active; Activity [17]: 96%; Activity [18]: Non-toxic; Activity [19]: Active; Activity [20]: Non-toxic
NCC(N)C(=O)O (stereo not given) | 98 |  |  | Activity [2]: 20%
NC[C@@H](N)C(=O)N[C@H](CC(=O)O)C(=O)O | 61 |  |  | 
CC(C)C[C@@H](NC(=O)[C@H](N)CN)C(=O)O | 84 |  |  | 
NC[C@H](N)C(=O)NCC(=O)O (H-[Dap]-Gly-OH) | 67 | 57 | 54 | Activity [2]: 86%
CC[C@H](C)[C@H](NC(=O)[C@@H](N)CN)C(=O)O (H-[Dap]-Ile-OH) | 75 | 86 | 79 | Activity [2]: 91%
NC[C@H](N)C(=O)N1CCC[C@H]1C(=O)O (H-[Dap]-Pro-OH) | 77 |  |  | 

SMILES | Activity [1] [%] | viability at 1000 µM [3] [%] | viability at 1000 µM [4] [%] | also measured
CC(C)[C@H](NC(=O)[C@@H](N)CN)C(=O)O (H-[Dap]-Val-OH) | 71 | 96 | 93 | Activity [2]: 91%; Activity [16]: Active; Activity [19]: Active
C[C@@H](NC(=O)[C@H](N)CN)C(=O)O (H-[dDap]-[dA]-OH) | 71 | 72 | 71 | Activity [2]: 87%
NC[C@@H](N)C(=O)NC(Cc1ccc(F)cc1)C(=O)O (mixture of isomers) | 53 |  |  | 
NCCC(N)C(=O)O (racemic) | 40 |  |  | 
CC(C)(S)C(N)C(=O)O (racemic) [DL-PENICILLAMINE] | 69 | 86 | 61 | 
CCCCCCCCCCCCCCCCOC(=O)[C@H](CC(C)C)NC(=O)C(N)CN (single isomer, unassigned) | 74 | 23 | 33 | 
NCC(N)C(=O)O (single isomer, unassigned) [DIAMINOPROPANOIC ACID] |  | 81 | 67 | 
Nc1ccc2cc3ccccc3cc2c1 [2-AMINOANTHRACENE] |  |  |  | Activity [21]: Toxic; Activity [22]: Toxic
N=C(N)NCCC[C@H](N)C(=O)O [ARGININE] | 18 |  |  | 
NCCC(=O)N[C@@H](Cc1cnc[nH]1)C(=O)O [CARNOSINE] | 0 | 97 | 54 | 
N[C@@H](CS)C(=O)O [CYSTEINE] | 69 |  |  | 
NCCCC[C@H](N)C(=O)O [LYSINE] | 0 |  |  | 
CN(C)C(=N)N=C(N)N [METFORMIN] | 11 | 84 | 53 | 
N=C(N)NN [PIMAGEDINE] | 85 | 94 | 75 | Activity [2]: 70%
Cc1ncc(CO)c(CN)c1O [PYRIDOXAMINE] | 14 | 92 | 32 | 
